Reference: ChEMBL document CHEMBL1152928, “Ingol and ingenol diterpenes from the aerial parts of Euphorbia royleana and their antiangiogenic activities” (J Nat Prod, 2009)

Legend:
[1] = Antiangiogenic activity in zebrafish embryo assessed as inhibition of intersegmental vessel growth at 10 ug/mL after 24 hours by alkaline phosphatase staining relative to control; format: functional, Danio rerio
Method in brief: (§1)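 Embryos at 24 hpf randomly distributed into wells and exposed 24 h. Intersegmental vessels visualized by GFP labeling plus endogenous alkaline phosphatase staining. Activity derived from inhibition ratio of angiogenesis versus 0.1% DMSO vehicle control. PTK787 positive control.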

[2] = Antiangiogenic activity in zebrafish embryo assessed as inhibition of intersegmental vessel growth at 3 ug/mL after 24 hours by alkaline phosphatase staining relative to control; format: functional, Danio rerio; method in brief: as §1
[3] = Antiangiogenic activity in zebrafish embryo assessed as inhibition of intersegmental vessels growth after 24 hours by alkaline phosphatase staining; format: functional, tissue-based, Danio rerio; method in brief: as §1
[4] = Antiangiogenic activity in zebrafish embryo assessed as inhibition of intersegmental vessel growth at 1 ug/mL after 24 hours by alkaline phosphatase staining relative to control; format: functional, Danio rerio; method in brief: as §1
[5] = Antiangiogenic activity in zebrafish embryo assessed as inhibition of intersegmental vessel growth at 5 ug/mL after 24 hours by alkaline phosphatase staining relative to PTK787; format: functional, Danio rerio
[6] = Antiangiogenic activity in zebrafish embryo assessed as inhibition of intersegmental vessel growth at 0.1 ug/mL after 24 hours by alkaline phosphatase staining relative to control; format: functional, Danio rerio; method in brief: as §1

Structure (SMILES) | inhibition (INH) [1] [%] | inhibition (INH) [2] [%] | IC50 [3] [µg/mL] | inhibition (INH) [4] [%] | inhibition (INH) [5] [%] | inhibition (INH) [6] [%]
C/C=C(\C)C(=O)O[C@H]1[C@H]2[C@@H]([C@H](OC(C)=O)[C@@H](C)C(=O)[C@@]34C[C@H](C)[C@H](OC(=O)/C(C)=C/C)[C@]3(/C=C(\C)[C@H]1O)O4)C2(C)C | 4.7 | 3.6 | > 5 | 2.9 |  | 
CC(=O)O[C@H]1[C@H]2[C@@H]([C@H](OC(C)=O)[C@@H](C)C(=O)[C@@]34C[C@H](C)[C@H](OC(C)=O)[C@]3(/C=C(\C)[C@H]1OC(=O)c1ccccc1)O4)C2(C)C |  |  | > 5 |  |  | 
CC(=O)O[C@H]1[C@H]2[C@@H]([C@H](OC(C)=O)[C@@H](C)C(=O)[C@@]34C[C@H](C)[C@H](OC(=O)c5ccccc5)[C@]3(/C=C(\C)[C@H]1OC(=O)c1ccccc1)O4)C2(C)C | 1.8 | 1.8 | > 5 | 1.8 |  | 
C/C=C(\C)C(=O)O[C@H]1[C@H]2[C@@H]([C@H](OC(C)=O)[C@@H](C)C(=O)[C@@]34C[C@H](C)[C@H](OC(=O)c5ccccc5)[C@]3(/C=C(\C)[C@H]1O)O4)C2(C)C | 3.2 | 5.4 | > 5 |  | 0 | 
C/C=C(\C)C(=O)O[C@@H]1/C(C)=C/[C@@]23O[C@@]2(C[C@H](C)[C@@H]3OC(=O)/C(C)=C/C)C(=O)[C@H](C)[C@@H](OC(C)=O)[C@@H]2[C@H]([C@@H]1OC(C)=O)C2(C)C | 5 | 5.8 | > 5 |  | 5.8 | 
C/C=C(\C)C(=O)O[C@H]1[C@@H](C)C[C@@]23O[C@@]12/C=C(\C)[C@@H](O)[C@@H](OC(=O)c1ccccc1)[C@H]1[C@@H]([C@H](OC(C)=O)[C@@H](C)C3=O)C1(C)C | 4.7 | 3.6 | > 5 | 4.7 |  | 
CC(=O)O[C@H]1[C@@H]2[C@H]([C@H](OC(=O)c3ccccc3)[C@H](O)/C(C)=C/[C@@]34O[C@@]3(C[C@@H](C)[C@@H]4OC(=O)c3ccccc3)C(=O)[C@@H]1C)C2(C)C | 3.6 | 1.8 | > 5 | 1.1 |  | 
CC(=O)O[C@H]1[C@@H]2[C@H]([C@H](OC(=O)c3ccccc3)[C@H](O)/C(C)=C/[C@@]34O[C@@]3(C[C@H](C)[C@@H]4OC(=O)c3ccccc3)C(=O)[C@@H]1C)C2(C)C | 0 | 2.1 | > 5 | 0 |  | 
C/C=C(\C)C(=O)O[C@H]1[C@H]2[C@@H]([C@H](OC(C)=O)[C@@H](C)C(=O)[C@@]34C[C@H](C)[C@H](OC(=O)/C(C)=C/C)[C@]3(/C=C(\C)[C@H]1OC(=O)c1ccccc1)O4)C2(C)C | 12.2 | 4.7 | > 5 |  | 1.1 | 
Clc1ccc(Nc2nnc(Cc3ccncc3)c3ccccc23)cc1.O=C(O)CCC(=O)O | 100 |  | 0.15 | 95.5 |  | 34.6
C/C=C(\C)C(=O)O[C@H]1[C@H]2[C@@H]([C@H](OC(C)=O)[C@@H](C)C(=O)[C@@]34C[C@@H](C)[C@H](OC(=O)c5ccccc5)[C@]3(/C=C(\C)[C@H]1O)O4)C2(C)C | 0 | 1.1 | > 5 | 5.4 |  | 
